Reference: ChEMBL document CHEMBL3580581, “Bisabolane Sesquiterpenoids from the Plant Endophytic Fungus Paraconiothyrium brasiliense” (J Nat Prod, 2015)
Calls of active or inactive are those of the source. No cut-off for these calls is given here.

Tests used:
A549 [1] = assay: Cytotoxicity against human A549 cells assessed as reduction in cell viability by MTS assay; type: functional, cell-based
Outline: (§1)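 MTS viability assay. Cells were seeded at 5 × 10^3 per well for 24 h, then exposed to serial dilutions (5, 10, 15, 20, and 50 μM) in medium with 10% FBS and grown for the indicated duration. Controls got DMSO. MTS was added for 1 h at 37 °C and absorbance read at 490 nm. Results are % of control, with IC50 calculated.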

[2] = Cytotoxicity against human CNE1-LMP1 cells assessed as reduction in cell viability by MTS assay; type: functional, cell-based; outline: as §1
A-375 [3] = assay: Cytotoxicity against human A375 cells assessed as reduction in cell viability by MTS assay; type: functional, cell-based; outline: as §1
MCF7 [4] = assay: Cytotoxicity against human MCF7 cells assessed as reduction in cell viability by MTS assay; type: functional, cell-based
[5] = Cytotoxicity against human MGC cells assessed as reduction in cell viability by MTS assay; type: functional, cell-based; outline: as §1
[6] = Cytotoxicity against human EC109 cells assessed as reduction in cell viability by MTS assay; type: functional, cell-based; details: ECa-109; outline: as §1
[7] = Cytotoxicity against human PANC1 cells assessed as reduction in cell viability by MTS assay; type: functional, cell-based; details: PANC-1; outline: as §1
[8] = Cytotoxicity against human Hep3B2 cells assessed as reduction in cell viability by MTS assay; type: functional, cell-based, Hep 3B2; details: Hep3B; outline: as §1
HaCaT [9] = assay: Cytotoxicity against human HaCaT cells assessed as reduction in cell viability by MTS assay; type: cell-based; outline: as §1
[10] = Cytotoxicity against mouse NIH/3T3 cells assessed as reduction in cell viability by MTS assay; type: cell-based; details: NIH3T3; outline: as §1
MCF7 [11] = assay: Reduction in glucose uptake in human MCF7 cells assessed per 10^5 cells at 20 uM incubated for 12 hrs (reference value: 5.6 nM/hr/10^5 cells); type: functional
Outline: (§2)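 Cells were seeded and after 24 h switched to fresh medium with 10% FBS, with or without 20 μM compound. After 12 h, supernatant glucose and lactate were measured on an automatic biochemistry analyzer. Cell numbers were counted in parallel by MTS. Rates (nmol/h/10^5 cells) were computed as the difference from blank medium divided by 12 h and by cell number. LY294002 served as positive control.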

MCF7 [12] = assay: Reduction in lactate secretion in human MCF7 cells assessed per 10^5 cells at 20 uM incubated for 12 hrs; type: functional; outline: as §2
HaCaT [13] = assay: Toxicity in human HaCaT cells assessed as reduction in glucose uptake per 10^5 cells at 20 uM incubated for 12 hrs; type: cell-based; outline: as §2
HaCaT [14] = assay: Toxicity in human HaCaT cells assessed as reduction in lactate secretion per 10^5 cells at 20 uM incubated for 12 hrs; type: cell-based; outline: as §2
MCF7 [15] = assay: Reduction in ATP generation in human MCF7 cells at 20 uM incubated for 12 and 24 hrs; type: functional, cell-based
Outline: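 MCF-7 cells were exposed to 20 μM for 2, 4, 6, 8, 12 and 24 h. ATP was measured with a commercial kit, quantified against an ATP standard curve and expressed as % of the control group.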

MCF7 [16] = assay: Reduction in hexokinase-2 protein expression in human MCF7 cells by SDS-PAGE and Western blotting method; type: functional, cell-based; details: TDE = time-dependent effect
Outline: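 MCF-7 cells were treated for 1, 3, 6, 12, 24 and 48 h and lysed in cold buffer. 50 μg protein was run on 10% SDS-PAGE and transferred to nitrocellulose. Membranes were probed with anti-HK2 primary antibody at 4 °C overnight, then HRP secondary for 1 h at room temperature, with ECL detection. α-Tubulin was the internal control.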

A549 [17] = assay: Cytotoxicity against human A549 cells assessed as reduction in cell viability at 50 uM by MTS assay; type: functional, cell-based; outline: as §1
CNE1-LMP1 = assay: Cytotoxicity against human CNE1-LMP1 cells assessed as reduction in cell viability at 50 uM by MTS assay; type: functional, cell-based; outline: as §1
A-375 [18] = assay: Cytotoxicity against human A375 cells assessed as reduction in cell viability at 50 uM by MTS assay; type: functional, cell-based; outline: as §1
MCF7 [19] = assay: Cytotoxicity against human MCF7 cells assessed as reduction in cell viability at 50 uM by MTS assay; type: functional, cell-based; outline: as §1
MGC = assay: Cytotoxicity against human MGC cells assessed as reduction in cell viability at 50 uM by MTS assay; type: functional, cell-based; outline: as §1
ECa-109 = assay: Cytotoxicity against human EC109 cells assessed as reduction in cell viability at 50 uM by MTS assay; type: functional, cell-based; outline: as §1
PANC-1 = assay: Cytotoxicity against human PANC1 cells assessed as reduction in cell viability at 50 uM by MTS assay; type: functional, cell-based; outline: as §1
Hep 3B2 = assay: Cytotoxicity against human Hep3B2 cells assessed as reduction in cell viability at 50 uM by MTS assay; type: functional, cell-based; outline: as §1
HaCaT [20] = assay: Cytotoxicity against human HaCaT cells assessed as reduction in cell viability at 50 uM by MTS assay; type: cell-based; outline: as §1
[21] = Cytotoxicity against mouse NIH/3T3 cells assessed as reduction in cell viability at 50 uM by MTS assay; type: cell-based; details: nih3t3, 50 µM; outline: as §1

## C=C1CCC(c2coc(/C=C(\C)C(N)=O)c2)CC1
A549 [1]
  IC50: > 50 µM
[2]
  IC50: > 50 µM
A-375 [3]
  IC50: > 50 µM
MCF7 [4]
  IC50: 8.4 µM
[5]
  IC50: 14.7 µM
[6]
  IC50: > 50 µM
[7]
  IC50: > 50 µM
[8]
  IC50: > 50000 nM
HaCaT [9]
  IC50: > 50 µM
[10]
  IC50: > 50 µM
MCF7 [11]
  Activity: 4.2 nM/h
MCF7 [12]
  Activity: 0.5 nM/h
HaCaT [13]
  Activity: Non-toxic
HaCaT [14]
  Activity: Non-toxic
MCF7 [15]
  inhibition: Active
MCF7 [16]
  inhibition: tde

## C/C(=C\c1cc([C@H]2CC[C@@](O)(CO)CC2)co1)C(N)=O
A549 [17]
  Activity: inactive
CNE1-LMP1
  Activity: inactive
A-375 [18]
  Activity: inactive
MCF7 [19]
  Activity: inactive
MGC
  Activity: inactive
ECa-109
  Activity: inactive
PANC-1
  Activity: inactive
Hep 3B2
  Activity: inactive
HaCaT [20]
  Activity: Non-toxic
[21]
  Activity: Non-toxic

## C=C1CCC(C2=C/C(=C/C(C)C(N)=O)OC2=O)CC1 (racemic)
A549 [17]
  Activity: inactive
CNE1-LMP1
  Activity: inactive
A-375 [18]
  Activity: inactive
MCF7 [19]
  Activity: inactive
MGC
  Activity: inactive
ECa-109
  Activity: inactive
PANC-1
  Activity: inactive
Hep 3B2
  Activity: inactive
HaCaT [20]
  Activity: Non-toxic
[21]
  Activity: Non-toxic

## C=C1CCC(C2=C/C(=C\C(C)C(N)=O)OC2=O)CC1 (racemic)
A549 [17]
  Activity: inactive
CNE1-LMP1
  Activity: inactive
A-375 [18]
  Activity: inactive
MCF7 [19]
  Activity: inactive
MGC
  Activity: inactive
ECa-109
  Activity: inactive
PANC-1
  Activity: inactive
Hep 3B2
  Activity: inactive
HaCaT [20]
  Activity: Non-toxic
[21]
  Activity: Non-toxic

## CC(/C=C1/C=C([C@H]2CC[C@@](O)(CO)CC2)C(=O)O1)C(N)=O (mixture of isomers)
A549 [17]
  Activity: inactive
CNE1-LMP1
  Activity: inactive
A-375 [18]
  Activity: inactive
MCF7 [19]
  Activity: inactive
MGC
  Activity: inactive
ECa-109
  Activity: inactive
PANC-1
  Activity: inactive
Hep 3B2
  Activity: inactive
HaCaT [20]
  Activity: Non-toxic
[21]
  Activity: Non-toxic

## CC(=O)OC[C@]1(O)CC[C@H](C2=C/C(=C/C(C)C(N)=O)OC2=O)CC1 (mixture of isomers)
A549 [17]
  Activity: inactive
CNE1-LMP1
  Activity: inactive
A-375 [18]
  Activity: inactive
MCF7 [19]
  Activity: inactive
MGC
  Activity: inactive
ECa-109
  Activity: inactive
PANC-1
  Activity: inactive
Hep 3B2
  Activity: inactive
HaCaT [20]
  Activity: Non-toxic
[21]
  Activity: Non-toxic

## CC(=O)O[C@H]1C(=O)[C@@]2(C)[C@H]([C@H](OC(=O)c3ccccc3)[C@]3(O)C[C@H](OC(=O)[C@H](O)[C@@H](NC(=O)c4ccccc4)c4ccccc4)C(C)=C1C3(C)C)[C@]1(OC(C)=O)CO[C@@H]1C[C@@H]2O [PACLITAXEL]
[2]
  IC50: 0.0042 µM
[5]
  IC50: 0.0064 µM
[6]
  IC50: 0.14 µM
[7]
  IC50: 0.0011 µM
[8]
  IC50: 0.016 nM
[10]
  IC50: 4.2 µM
